Reference: publication PMC4668232 (Cancer research, 2015)
Numbered stars: 1 amine (or outer) side, 2 acyl side, 3 side chain; on linkers, the order of the positions; unused ones are H or OH. Peptide text beside a SMILES is read from it. * marks the point of attachment. AMC = Cc1cc(=O)oc2cc(N*)ccc12; Suc = O=C(CCC(=O)[*:2])[*:1]; Cbz = O=C(OCc1ccccc1)*

Legend:
recombinant UCHL3 = recombinant UCHL3 (Homo sapiens, UniProt P15374); assay: Recombinant DUB assay, UCHL3; format: biochemical
cancer cell lines = settings: read-out: EC50, inhibition of cell growth; exposure for only 3 h; cited from earlier work
Mcl-1 in BaF3/p210 cells = assay: Mcl-1 levels, western blot; format: cell-based, mouse; settings: 4 h
catalytic domain of USP7 = catalytic domain of USP7 (Homo sapiens, UniProt Q93009); assay: Recombinant DUB assay, USP7 catalytic domain; format: biochemical
[1] = target: UCH37 in the 19S regulatory particle (Homo sapiens, UniProt Q9Y5K5); assay: Activity profiling of UCH37 in 19S regulatory particle with Cy5-UbVME; format: biochemical; settings: read-out: EC50, inhibition of UCH37
USP9x in BaF3/p210 cells = USP9x in BaF3/p210 cells (Mus musculus, UniProt P70398); assay: USP9x inhibition in living cells; format: cell-based; settings: read-out: IC50, USP9x inhibition in cells; BaF3/p210 cells treated 4 h
USP7 = USP7 (Mus musculus, UniProt Q6A4J8); assay: DUB activity profiling in cell lysates, USP7; format: biochemical; settings: immunoblotting
[2] = tested on: 26S proteasome activity in COS1 cells expressing Ub^G76V-GFP; assay: Ubiquitin G76V-GFP assay; format: cell-based, African green monkey; settings: 8 h; for Effect on GFP levels: BITC, PEITC 12 μM, WP1130 5 μM
UCH37 = UCH37 (Mus musculus, UniProt Q9WUP7); assay: DUB activity profiling in cell lysates, UCH37 labeling; format: biochemical; settings: read-out: IC50, inhibition of UCH37 labeling
Flag-Mcl-1 in COS1 cells = assay: Flag-Mcl-1 ubiquitination, immunoprecipitation; format: cell-based, African green monkey; settings: COS1 cells expressing Flag-Mcl-1, 2 h
recombinant USP9x [3] = target: T1, recombinant USP9x (Homo sapiens, UniProt Q93008); assay: Recombinant DUB assay; format: biochemical; settings: for Ki: read-out: Ki, recombinant USP9x, Ub-AMC hydrolysis
Procedure, shortened: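 Purified recombinant human USP9x was assayed by Ub-AMC hydrolysis. AMC release was monitored fluorimetrically at 37 °C in 50 mM HEPES pH 7.6, 100 mM NaCl, 0.75 mM BME and quantified against AMC standard curves. Slow-binding kinetics were analysed: kon was determined at varied Ub-AMC concentrations to assign inhibition mode, and Ki was derived.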

USP24 = USP24 (Mus musculus, UniProt B1AY13); assay: DUB activity profiling in cell lysates, USP24 labeling; format: biochemical; settings: read-out: IC50, USP24 labeling
[4] = tested on: MCF7, NIH3T3 and COS1 cells; assay: Proliferation/viability assay, 48 h; format: cell-based
USP9x = USP9x (Mus musculus, UniProt P70398); assay: DUB activity profiling in cell lysates, USP9x labeling; format: biochemical; settings: read-out: IC50, inhibition of USP9x labeling
DUBs = format: biochemical, mouse; settings: for Reversibility of inhibition of DUB labeling: lysate incubated with 250 μM ITC, then diluted 20-fold into HA-UbVS; for Labeling of several DUBs (bands between 120 and 300 kDa): cell lysates, HA-UbVS
[5] = tested on: PARP cleavage in BaF3/p210 cells; assay: PARP cleavage, western blot; format: cell-based, mouse; settings: 5 μM
[6] = tested on: Bcr-Abl in BaF3/p210 cells; assay: Bcr-Abl levels and aggregation, western blot; format: cell-based, mouse
[7] = tested on: K63-linked Ub in BaF3/p210 cells; assay: K63-linked HMW-Ub accumulation, whole cell lysate western blot; format: cell-based, mouse; settings: 4 h
[8] = tested on: BaF3, BaF3/p210 and K562 cells; assay: Proliferation/viability assay, 48 h; format: cell-based; settings: read-out: EC50, viability
[9] = tested on: Bcr-Abl in BaF3/p210 and K562 cells; assay: Bcr-Abl ubiquitination; format: cell-based; settings: 5 μM, 2 h
Procedure, shortened: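 BaF3/p210 cells (1 h) or K562 cells (2 h) were exposed to 5 μM test compound or 0.1% DMSO at 37 °C. Lysates were set to 1 mg/mL and pre-cleared with protein G (1 h, 4 °C). Bcr-Abl was immunoprecipitated with anti-cAbl overnight at 4 °C onto protein G beads. Alternatively, K63-linked polyubiquitinated proteins were enriched on RAP80-UIM agarose. Immunoblotting followed.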

[10] = tested on: K48-linked Ub in BaF3/p210 cells; assay: K48-linked HMW-Ub accumulation, whole cell lysate western blot; format: cell-based, mouse; settings: 4 h; for Increase in K48-linked Ub: 15 μM; for Accumulation of K48-linked HMW-Ub: bortezomib 20 nM
recombinant USP9x [11] = target: T1, recombinant USP9x; assay: Labeling of recombinant USP9x with Cy5-UbVME; format: biochemical; settings: read-out: IC50, inhibition of labeling of recombinant USP9x with Cy5-UbVME; purified recombinant enzyme
human 20S proteasome = human 20S proteasome (Homo sapiens, UniProt P28074); assay: 20S proteasome assay; format: biochemical; settings: substrate; Hill coefficient = 2; pH 7.6, 25 °C
[12] = tested on: proteasome activity of rabbit reticulocyte lysate; assay: Proteasome activity of rabbit reticulocyte lysate; format: biochemical; settings: substrate; Hill coefficient = 1.3

T1 sequence (Q93008 whole entry): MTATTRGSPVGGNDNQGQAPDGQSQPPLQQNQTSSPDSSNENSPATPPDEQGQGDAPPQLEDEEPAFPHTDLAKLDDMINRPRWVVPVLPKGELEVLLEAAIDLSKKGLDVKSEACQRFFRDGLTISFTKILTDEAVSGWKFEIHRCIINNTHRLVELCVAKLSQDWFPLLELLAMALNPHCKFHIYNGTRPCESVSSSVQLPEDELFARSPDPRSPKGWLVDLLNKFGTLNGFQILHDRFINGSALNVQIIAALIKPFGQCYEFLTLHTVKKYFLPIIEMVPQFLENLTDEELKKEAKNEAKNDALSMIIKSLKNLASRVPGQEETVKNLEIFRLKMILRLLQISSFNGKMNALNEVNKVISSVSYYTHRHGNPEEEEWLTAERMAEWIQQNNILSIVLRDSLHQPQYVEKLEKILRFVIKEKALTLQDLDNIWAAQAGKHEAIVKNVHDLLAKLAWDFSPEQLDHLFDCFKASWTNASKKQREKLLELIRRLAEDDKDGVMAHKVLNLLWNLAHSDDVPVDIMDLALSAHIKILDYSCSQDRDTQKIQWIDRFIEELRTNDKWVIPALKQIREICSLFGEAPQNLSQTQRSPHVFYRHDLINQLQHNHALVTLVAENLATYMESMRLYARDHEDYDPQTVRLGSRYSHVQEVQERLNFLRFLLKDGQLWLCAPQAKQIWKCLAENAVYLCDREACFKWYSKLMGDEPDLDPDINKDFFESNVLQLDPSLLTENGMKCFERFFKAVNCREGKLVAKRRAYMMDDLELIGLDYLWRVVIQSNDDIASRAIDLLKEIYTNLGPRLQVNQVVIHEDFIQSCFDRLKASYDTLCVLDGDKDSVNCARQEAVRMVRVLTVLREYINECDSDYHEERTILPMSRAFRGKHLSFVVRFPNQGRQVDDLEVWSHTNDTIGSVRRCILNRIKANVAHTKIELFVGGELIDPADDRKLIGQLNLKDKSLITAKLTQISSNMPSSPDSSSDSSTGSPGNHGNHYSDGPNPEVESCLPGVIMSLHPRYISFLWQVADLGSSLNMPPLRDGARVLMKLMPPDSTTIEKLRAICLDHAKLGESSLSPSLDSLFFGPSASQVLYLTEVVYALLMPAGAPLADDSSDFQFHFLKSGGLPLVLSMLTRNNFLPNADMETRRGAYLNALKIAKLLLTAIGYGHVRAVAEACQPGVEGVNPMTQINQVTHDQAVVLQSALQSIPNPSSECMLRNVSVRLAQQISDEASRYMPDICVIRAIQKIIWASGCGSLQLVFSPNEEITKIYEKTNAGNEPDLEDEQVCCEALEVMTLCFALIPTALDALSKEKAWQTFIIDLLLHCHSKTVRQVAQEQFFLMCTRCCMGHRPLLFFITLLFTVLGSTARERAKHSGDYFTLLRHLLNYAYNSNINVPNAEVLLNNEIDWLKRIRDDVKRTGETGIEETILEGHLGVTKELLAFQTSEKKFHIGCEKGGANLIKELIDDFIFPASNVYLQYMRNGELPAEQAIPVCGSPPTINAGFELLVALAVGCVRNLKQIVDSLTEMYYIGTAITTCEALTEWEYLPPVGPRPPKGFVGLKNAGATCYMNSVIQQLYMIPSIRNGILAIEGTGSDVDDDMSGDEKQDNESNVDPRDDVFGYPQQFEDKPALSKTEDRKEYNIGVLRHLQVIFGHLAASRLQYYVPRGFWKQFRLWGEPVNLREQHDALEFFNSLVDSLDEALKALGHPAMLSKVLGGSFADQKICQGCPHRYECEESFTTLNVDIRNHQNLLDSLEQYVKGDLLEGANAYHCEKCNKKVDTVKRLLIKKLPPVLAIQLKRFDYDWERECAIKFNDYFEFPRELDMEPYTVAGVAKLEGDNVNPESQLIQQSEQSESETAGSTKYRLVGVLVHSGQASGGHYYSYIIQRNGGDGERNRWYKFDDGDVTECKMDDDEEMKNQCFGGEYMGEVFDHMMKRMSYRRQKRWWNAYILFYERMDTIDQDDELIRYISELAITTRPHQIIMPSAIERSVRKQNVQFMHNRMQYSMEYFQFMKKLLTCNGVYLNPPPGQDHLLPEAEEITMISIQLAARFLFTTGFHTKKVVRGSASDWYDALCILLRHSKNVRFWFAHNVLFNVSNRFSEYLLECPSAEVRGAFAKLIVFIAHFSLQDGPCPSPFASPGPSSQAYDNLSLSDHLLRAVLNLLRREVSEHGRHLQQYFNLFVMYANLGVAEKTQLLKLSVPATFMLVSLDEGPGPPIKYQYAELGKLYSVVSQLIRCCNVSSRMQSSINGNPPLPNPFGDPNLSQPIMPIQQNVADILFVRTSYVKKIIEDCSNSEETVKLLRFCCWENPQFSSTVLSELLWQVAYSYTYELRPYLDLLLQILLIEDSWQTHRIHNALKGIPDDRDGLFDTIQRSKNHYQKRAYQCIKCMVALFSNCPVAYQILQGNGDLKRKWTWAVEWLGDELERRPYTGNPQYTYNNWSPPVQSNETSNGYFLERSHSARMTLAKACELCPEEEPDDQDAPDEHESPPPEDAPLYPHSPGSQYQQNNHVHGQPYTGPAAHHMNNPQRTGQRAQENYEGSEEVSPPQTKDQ
recombinant UCHL3, sequence (P15374 whole entry): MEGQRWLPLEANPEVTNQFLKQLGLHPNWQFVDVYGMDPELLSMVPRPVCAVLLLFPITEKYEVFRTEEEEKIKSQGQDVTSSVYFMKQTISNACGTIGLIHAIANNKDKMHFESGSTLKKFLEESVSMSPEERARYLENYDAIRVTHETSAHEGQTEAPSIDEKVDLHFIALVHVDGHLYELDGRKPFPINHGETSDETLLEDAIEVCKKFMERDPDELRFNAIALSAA
UCH37, sequence (Q9WUP7 whole entry): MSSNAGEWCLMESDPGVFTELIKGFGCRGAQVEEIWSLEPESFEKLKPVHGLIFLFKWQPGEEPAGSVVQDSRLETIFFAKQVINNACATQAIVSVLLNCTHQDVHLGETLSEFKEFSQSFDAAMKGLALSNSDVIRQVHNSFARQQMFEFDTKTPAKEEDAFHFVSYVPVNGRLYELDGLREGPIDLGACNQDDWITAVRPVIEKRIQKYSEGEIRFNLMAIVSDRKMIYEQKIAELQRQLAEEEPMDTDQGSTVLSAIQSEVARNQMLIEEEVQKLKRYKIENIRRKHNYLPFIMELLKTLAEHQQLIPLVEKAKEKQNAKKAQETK
USP7, sequence (Q6A4J8 whole entry): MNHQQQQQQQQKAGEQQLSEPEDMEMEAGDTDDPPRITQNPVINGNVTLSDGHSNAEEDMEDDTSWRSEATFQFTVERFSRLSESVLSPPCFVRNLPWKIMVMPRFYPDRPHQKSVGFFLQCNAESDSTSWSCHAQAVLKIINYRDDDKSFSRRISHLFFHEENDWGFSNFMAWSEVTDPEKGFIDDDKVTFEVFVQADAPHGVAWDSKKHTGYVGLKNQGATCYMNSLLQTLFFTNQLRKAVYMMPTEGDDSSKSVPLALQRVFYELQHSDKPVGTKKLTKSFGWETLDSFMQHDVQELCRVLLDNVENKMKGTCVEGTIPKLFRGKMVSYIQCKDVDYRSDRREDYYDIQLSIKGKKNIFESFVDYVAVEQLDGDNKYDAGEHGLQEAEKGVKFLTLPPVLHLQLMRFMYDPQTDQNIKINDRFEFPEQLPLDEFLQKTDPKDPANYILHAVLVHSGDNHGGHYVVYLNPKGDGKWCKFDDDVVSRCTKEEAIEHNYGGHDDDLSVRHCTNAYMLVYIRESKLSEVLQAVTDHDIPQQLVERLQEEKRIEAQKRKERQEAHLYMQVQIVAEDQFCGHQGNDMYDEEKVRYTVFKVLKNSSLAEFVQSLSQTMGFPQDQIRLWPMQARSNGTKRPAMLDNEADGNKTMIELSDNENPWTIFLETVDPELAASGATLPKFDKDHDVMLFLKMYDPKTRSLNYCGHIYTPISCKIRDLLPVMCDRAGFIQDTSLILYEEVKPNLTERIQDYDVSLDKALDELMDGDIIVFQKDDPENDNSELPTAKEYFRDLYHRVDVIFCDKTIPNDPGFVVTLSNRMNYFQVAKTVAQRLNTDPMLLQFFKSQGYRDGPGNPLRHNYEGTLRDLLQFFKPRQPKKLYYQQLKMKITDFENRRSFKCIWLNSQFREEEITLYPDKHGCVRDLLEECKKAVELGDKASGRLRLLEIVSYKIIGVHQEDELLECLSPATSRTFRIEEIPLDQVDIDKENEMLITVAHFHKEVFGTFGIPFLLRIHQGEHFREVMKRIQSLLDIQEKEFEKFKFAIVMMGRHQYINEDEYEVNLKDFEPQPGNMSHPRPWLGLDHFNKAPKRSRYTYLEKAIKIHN
catalytic domain of USP7, sequence (Q93009 214-521 limits assumed): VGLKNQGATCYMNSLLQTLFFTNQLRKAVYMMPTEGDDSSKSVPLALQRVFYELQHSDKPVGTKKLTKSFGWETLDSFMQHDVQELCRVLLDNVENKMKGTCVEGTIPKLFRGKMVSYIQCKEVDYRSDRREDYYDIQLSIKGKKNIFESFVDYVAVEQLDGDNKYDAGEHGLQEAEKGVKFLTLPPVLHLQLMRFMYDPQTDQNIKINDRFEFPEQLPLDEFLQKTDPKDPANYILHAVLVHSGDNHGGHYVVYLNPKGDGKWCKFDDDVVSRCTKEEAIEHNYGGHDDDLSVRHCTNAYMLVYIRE

SMILES: S=C=NCc1ccccc1 [BITC, benzyl ITC]
- Inhibition of recombinant UCHL3 (recombinant UCHL3): No inhibition
- EC50 (cancer cell lines): 1.8 to 17 µM
- Effect on Mcl-1 levels (Mcl-1 in BaF3/p210 cells): decrease
- Inhibition of the catalytic domain of USP7 (catalytic domain of USP7): No inhibition
- EC50 [1]: 31 ± 6 µM
- IC50 (USP9x in BaF3/p210 cells): 4 ± 1 µM
- Inhibition of USP7 (USP7): do not inhibit
- Effect on GFP levels [2]: did not increase
- IC50 (UCH37): 22 ± 4 µM
- Levels of ubiquitinated Flag-Mcl-1 (Flag-Mcl-1 in COS1 cells): increased
- Mode of inhibition of recombinant USP9x (recombinant USP9x [3]): slow binding competitive inhibitors
- Ki (recombinant USP9x [3]): 25 ± 1 µM
- IC50 (USP24): 56 ± 5 µM
- Fold less sensitive than Mcl-1-dependent cells [4]: 8 to 40 fold
- IC50 (USP9x): 27 ± 6 µM
- Reversibility of inhibition of DUB labeling (DUBs): slowly reversible
- Time at which PARP cleavage was observed [5]: 6 h
- Effect on levels of total Bcr-Abl [6]: decreased
- Bcr-Abl knockdown ([6]; 5 μM, 2 h): essentially complete
- Increase in K63-linked Ub [7]: 9-18 fold
- EC50 [8]: 1 to 3 µM
- Bcr-Abl ubiquitination [9]: increase
- Increase in K48-linked Ub [10]: 2 to 4 fold

SMILES: CC(C)C[C@H](NC(=O)[C@H](Cc1ccccc1)NC(=O)c1cnccn1)B(O)O [bortezomib, reference compound]
- Effect on Mcl-1 levels (Mcl-1 in BaF3/p210 cells): increased
- Increase in GFP fluorescence ([2]; bortezomib 4 μM): 1.5 fold
- Levels of ubiquitinated Flag-Mcl-1 (Flag-Mcl-1 in COS1 cells): increased
- Effect on K63-linked Ub ([7]; bortezomib 20 nM): no effect
- Accumulation of K48-linked HMW-Ub [10]: increased

SMILES: C[S+]([O-])CCCCN=C=S (stereo not shown) [SFN, sulforaphane]
- EC50 (cancer cell lines): ~50 µM
- Accumulation of K48-linked HMW-Ub [10]: no effect

SMILES: O=C1/C(=C/c2ccc([N+](=O)[O-])cc2)CS(=O)(=O)C/C1=C\c1ccc([N+](=O)[O-])cc1 [G5, reference compound]
- Labeling of several DUBs (bands between 120 and 300 kDa) (DUBs): reduced

SMILES: S=C=NCCc1ccccc1 [PEITC, phenethyl ITC]
- Inhibition of recombinant UCHL3 (recombinant UCHL3): No inhibition
- EC50 (cancer cell lines): 1.8 to 17 µM
- Effect on Mcl-1 levels (Mcl-1 in BaF3/p210 cells): decrease
- Inhibition of the catalytic domain of USP7 (catalytic domain of USP7): No inhibition
- EC50 [1]: 36 ± 5 µM
- IC50 (USP9x in BaF3/p210 cells): 7 ± 2 µM
- Inhibition of USP7 (USP7): do not inhibit
- Effect on GFP levels [2]: did not increase
- IC50 (UCH37): 13 ± 1 µM
- Levels of ubiquitinated Flag-Mcl-1 (Flag-Mcl-1 in COS1 cells): increased
- Mode of inhibition of recombinant USP9x (recombinant USP9x [3]): slow binding competitive inhibitors
- Ki (recombinant USP9x [3]): 23 ± 2 µM
- IC50 (USP24): 28 ± 5 µM
- Fold less sensitive than Mcl-1-dependent cells [4]: 8 to 40 fold
- IC50 (USP9x): 15 ± 3 µM
- Reversibility of inhibition of DUB labeling (DUBs): slowly reversible
- Time at which PARP cleavage was observed [5]: 4 h
- Effect on levels of total Bcr-Abl [6]: decreased
- Bcr-Abl level, % of its initial level ([6]; 5 μM, within 2 h): 20%
- Increase in K63-linked Ub [7]: 9-18 fold
- EC50 [8]: 1 to 3 µM
- Bcr-Abl ubiquitination [9]: increase
- IC50 (recombinant USP9x [11]): 20 ± 2 µM
- Increase in K48-linked Ub [10]: 2 to 4 fold

SMILES: Cc1cc(=O)oc2cc(NC(=O)[C@H](Cc3ccc(O)cc3)NC(=O)[C@@H](NC(=O)[C@H](CC(C)C)NC(=O)[C@H](CC(C)C)NC(=O)CCC(=O)O)C(C)C)ccc12 [Suc-Leu-Leu-Val-Tyr-AMC] (Suc-LLVY-{AMC})
- K0.5 for human 20S proteasome (human 20S proteasome): 12 ± 2 µM
- Apparent K0.5 of proteasome activity of rabbit reticulocyte lysate [12]: 28 ± 3 µM

SMILES: CCC[C@H](NC(=O)/C(C#N)=C/c1cccc(Br)n1)c1ccccc1 [WP1130, reference compound]
- Effect on GFP levels [2]: did not cause an increase
- Levels of ubiquitinated Flag-Mcl-1 (Flag-Mcl-1 in COS1 cells): increased
- Labeling of several DUBs (bands between 120 and 300 kDa) (DUBs): reduced

SMILES: CC(C)C[C@@H](C=O)NC(=O)[C@H](CC(C)C)NC(=O)[C@H](CC(C)C)NC(=O)OCc1ccccc1 [MG-132, reference compound] (Cbz-Leu-Leu-Leu-aldehyde)
- Effect on Mcl-1 levels (Mcl-1 in BaF3/p210 cells): increased
